According to ChEMBL document CHEMBL1121634, “Heat-induced formation of alpha,beta-unsaturated nucleoside dialdehydes and their activity with adenosine deaminase” (J Med Chem, 1980):

Columns and labels:
[1] = molecular target: T1, Adenosine deaminase (Bos taurus, UniProt P56658); experiment: Inhibitor constant against adenosine deaminase in 0.05 M sodium phosphate buffer at pH 7.0 was determined after heating to 100 degrees celsius
T1 sequence (P56658 whole entry): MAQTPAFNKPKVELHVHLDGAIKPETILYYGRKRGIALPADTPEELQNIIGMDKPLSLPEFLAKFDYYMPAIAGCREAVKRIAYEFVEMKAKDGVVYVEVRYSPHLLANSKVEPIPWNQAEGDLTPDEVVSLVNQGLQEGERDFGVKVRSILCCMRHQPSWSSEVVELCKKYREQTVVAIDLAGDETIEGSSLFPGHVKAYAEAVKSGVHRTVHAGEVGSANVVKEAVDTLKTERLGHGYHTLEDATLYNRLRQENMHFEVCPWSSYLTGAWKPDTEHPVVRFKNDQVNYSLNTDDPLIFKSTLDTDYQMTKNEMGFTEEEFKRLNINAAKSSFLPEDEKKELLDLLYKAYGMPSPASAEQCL
How it was run: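 Dialdehyde heated at 100 °C in aqueous phosphate buffer before testing. Adenosine deaminase (0.25 unit) added to buffered adenosine (30–70 μM, at least five levels) with dialdehyde (3–190 μM, two levels). Rate of absorbance change at 265 nm followed at 25 °C, 0.05 M sodium phosphate, pH 7.0. Ki from Lineweaver–Burk plots fitted by Wilkinson least squares.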

[2] = molecular target: T1, Adenosine deaminase; experiment: Inhibitory constant against adenosine deaminase in 0.05 M sodium phosphate buffer at pH 7.0 was determined before heating
[3] = molecular target: T1, Adenosine deaminase; experiment: Inhibitory constant against adenosine deaminase in 0.05 M sodium phosphate buffer at pH 7.0, was determined before heating
[4] = molecular target: T1, Adenosine deaminase; experiment: Inhibitor constant against adenosine deaminase in 0.05 M sodium phosphate buffer at pH 7.0, was determined after heating to 100 degrees celsius
How it was run: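 Dialdehyde pre-heated as an aqueous phosphate-buffer solution at 100 °C (about 1 h). Adenosine deaminase (0.25 unit) added to buffered adenosine (30–70 μM) plus dialdehyde (3-190 μM) in 0.05 M sodium phosphate, pH 7.0, 25 °C. Absorbance change at 265 nm followed. At least five substrate and two inhibitor levels used. Ki from Lineweaver–Burk plots, least-squares lines.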

| Ki [1] [µM] | Ki [2] [µM] | Ki [3] [µM] | Ki [4] [µM] | SMILES |
| --- | --- | --- | --- | --- |
| 24 | – | – | – | CC(O)[C@@H](C=O)OC(C=O)n1cnc2c(N)ncnc21 (single isomer, unassigned; 7) |
| 30 | 46 | – | – | Nc1ncnc2c1ncn2[C@@H](C=O)OCC=O |
| 30 | 28 | – | – | C[C@@H](C=O)O[C@@H](C=O)n1cnc2c(N)ncnc21 (stereo in doubt; 4) |
| 8 | – | 310 | – | Nc1ncnc2c1ncn2[C@H](C=O)O[C@@H](C=O)CO |
| 800 | 780 | – | – | Nc1ncnc2c1ncn2[C@H](C=O)OCC=O |
| 20 | 150 | – | – | CC(O)[C@@H](C=O)OC(C=O)n1cnc2c(N)ncnc21 (single isomer, unassigned; 10) |
| 21 | – | – | – | CC(O)[C@H](C=O)OC(C=O)n1cnc2c(N)ncnc21 (single isomer, unassigned) |
| 100 | 160 | – | – | C[C@@H](C=O)O[C@@H](C=O)n1cnc2c(N)ncnc21 (stereo in doubt; 13) |
| 38 | – | – | – | CC(O)[C@H](C=O)O[C@@H](C=O)n1cnc2c(N)ncnc21 (stereo in doubt; 9) |
| – | – | 520 | 5 | Nc1ncnc2c1ncn2[C@@H](C=O)O[C@@H](C=O)CO |
| – | 4 | – | – | C=C(C=O)OC(C=O)n1cnc2c(N)ncnc21 (centres undefined) |
| 69 | – | – | – | CC(O)[C@H](C=O)O[C@@H](C=O)n1cnc2c(N)ncnc21 (stereo in doubt; 8) |
